Compounds with a hit are over-represented: about 2.3% of the library has one in this group of screens.
SR-BI DiI-HDL act: activators of SR-BI mediated HDL lipid uptake; CHO ldlA[mSR-BI] cells, DiI-HDL uptake fluorescence, 3 h; 100 = double the neutral-control signal; activation, % at 12.5 µM; 0.096% of 320,000 active;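 active = mean replicate activation of at least 60% and every replicate at or above 60%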
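Material – SR-BI-overexpressing, LDLR-lacking CHO cells · Medium – BSA-supplemented, HEPES-buffered Ham's F12, pH 7.4 · Doses – single concentration · Times – compound with DiI-HDL co-incubation, 3 h at 37 °C · Measured by – bottom-read fluorescence, 550/595 nm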
ATG4B inh: blocks human ATG4B protease cleavage of LC3 substrate; Q9Y4P1; ATG4B cleavage of LC3-PLA2, NBD-HPC fluorescence, 1 h; inhibition, % at 8.33 µM; 0.51% of 340,000 active; in the data active = inhibition above about 40%
Target sequence (Q9Y4P1 whole entry, looked up): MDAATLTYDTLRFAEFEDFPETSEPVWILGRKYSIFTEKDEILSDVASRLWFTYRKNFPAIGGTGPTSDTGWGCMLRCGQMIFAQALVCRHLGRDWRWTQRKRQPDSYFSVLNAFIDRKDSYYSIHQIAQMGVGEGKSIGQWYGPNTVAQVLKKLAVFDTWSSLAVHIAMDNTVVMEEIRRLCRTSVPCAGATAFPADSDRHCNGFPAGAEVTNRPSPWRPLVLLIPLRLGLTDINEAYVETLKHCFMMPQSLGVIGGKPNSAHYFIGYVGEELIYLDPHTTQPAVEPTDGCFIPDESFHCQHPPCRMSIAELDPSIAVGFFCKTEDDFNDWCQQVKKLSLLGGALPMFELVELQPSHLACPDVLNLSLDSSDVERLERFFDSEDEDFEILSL
SR-BI HDL uptake: mouse SR-BI HDL lipid transfer inhibition; Q61009; inhibition, % at 12.5 µM; 0.96% of 320,000 active; ldlA[mSR-BI] CHO cells, DiI-HDL uptake fluorescence, 3 h;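 active = mean replicate inhibition of at least 70% and a set share of replicates each scoring 70 or more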
CAL PDZ FP-1: blocks peptide binding to the human CAL PDZ domain. 0.92% of 300,000 active. inhibition, % at 24.9 µM. purified CAL PDZ, TMR-peptide fluorescence polarization, 1 h. Q9HD26;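 active = mean inhibition of at least 30% with at least half of replicates also reaching 30%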
CAL PDZ FP-2: inhibitors of human CAL PDZ peptide binding | AID 504414 | inhibition, % at 20 µM | 0.02% of 330,000 active | purified CAL PDZ, TMR-peptide fluorescence polarization, 1 h | Q9HD26;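 active = highest replicate inhibition of at least 40%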
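System: tagged CAL PDZ domain. Schedule: 1 h room-temperature incubation prior to read. Signal: fluorescence polarization (mP). Measure: percent inhibition from loss of millipolarization.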
Hits are given with their value; 0 = inactive; - = no result given.

SMILES | SR-BI DiI-HDL act | ATG4B inh | SR-BI HDL uptake | CAL PDZ FP-1 | CAL PDZ FP-2
COc1ccc(N2CCN(CCNC(=O)Nc3ccc([N+](=O)[O-])cc3OC)CC2)cc1 | 0 | 0 | 76 | 0 | 0
CC(C)(C)NC(=O)Cn1c(Cl)nc2ccccc21 | 0 | 0 | 0 | 69 | 0
CC1CCC(NC(=O)CNC(=O)c2cccs2)CC1 (configuration not stated) | 0 | 0 | 0 | 0 | 0
CCCC(=O)N1CCN(c2ccc(NC(=O)c3cc4ccccc4o3)cc2Cl)CC1 | 0 | 0 | 0 | 0 | 0
N#Cc1ccccc1NC(=O)CNc1ccccc1N1CCCCC1 | 0 | 0 | 81 | 0 | 0
COc1ccc2sc(-c3ccc(S(C)(=O)=O)cc3)c(-c3ccc4c(c3)OCCO4)c2c1 | 0 | 0 | 0 | 0 | 0
CC[C@@H]1CCCCc2ccccc2[C@H](C(=O)C[C@H](O)CC(C)=O)OC1=O | 0 | - | 0 | 54 | 0
COc1ccc(OC)c(S(=O)(=O)NCCS(=O)(=O)N2CCN(c3ccccc3)CC2)c1 | 0 | 0 | 0 | 34.8 | 0
CN1CC2(Cc3c1ccc1ccccc31)C(=O)OC(C)(C)OC2=O | 0 | 0 | 0 | 0 | 0
O=C1C(NS(=O)(=O)c2cccs2)=C(N2CCN(c3cccc(C(F)(F)F)c3)CC2)C(=O)c2ccccc21 | 0 | 64 | 0 | 0 | 0
Brc1ccc(CNCC2CCCO2)cc1 (configuration not stated) | 0 | 0 | 0 | 0 | 0
OC(c1ccccc1)C(NCCNCc1ccccc1)c1ccccc1 (configuration not stated) | 0 | 0 | 0 | 165 | 0
CC1(C)CC(=O)C(CO)=C(c2cccc3ccccc23)C1=O | 0 | 0 | 0 | 0 | 0
Cc1ccc(OCC(=O)NNC(=O)CSc2ncnc3sc(C)c(C)c23)cc1 | 0 | 0 | 0 | - | 0
O=[N+]([O-])c1ccc(SCc2ccco2)cc1N1CCOCC1 | 0 | 0 | 0 | 45.1 | 0
O=C1C=C(O)CC(c2ccc(Cl)cc2)C1 (configuration not stated) | 0 | 0 | 0 | 0 | -
CC1(C)Cc2c(sc3c2c(=O)n(-c2cccc(Cl)c2)c(=O)n3CC(N)=O)CO1 | 0 | 0 | 0 | - | 0
O=[N+]([O-])c1ccc(/C=N/NC2=NS(=O)(=O)c3ccccc32)cc1 | 0 | 0 | 0 | 0 | 0
CN=C1N(C)C[C@@H]2[C@@H]3C(=O)N(C)C(=O)[C@@H]3[C@](C)(C(=O)OC)N12 | 0 | 0 | 0 | 0 | 0
Oc1ccccc1N=Cc1c(O)ccc2ccccc12 | 0 | 0 | 80 | 0 | 0
CC1(C)CC=CC(COC(=O)c2ccccc2C(=O)O)C1 (configuration not stated) | 0 | 0 | 0 | 0 | 0
Oc1ccc(Cl)cc1C1=NNC(c2ccc(Cl)cc2)C1 (configuration not stated) | 0 | 0 | 84 | 0 | 0
CCOC(=O)CSc1nc2ccccc2c(=O)n1CC | 0 | 0 | 0 | 0 | 0
Cc1ccc(CCNC(=O)C2CCC(=O)N(Cc3cccc(F)c3)C2)cc1 (configuration not stated) | 0 | 0 | 0 | 59 | 0
COc1cc(CNCCc2ccccc2)ccc1OCC(=O)NC(C)(C)C | 0 | 0 | 0 | 0 | 0
SMILES | SR-BI DiI-HDL act | ATG4B inh | SR-BI HDL uptake | CAL PDZ FP-1 | CAL PDZ FP-2
COc1ccc(NC(=O)C2CCN(S(=O)(=O)c3ccc(N4CCCC4=O)cc3)CC2)c(OC)c1 | 0 | 0 | 0 | 34.4 | 0
N#Cc1ccc(S(=O)(=O)N2CCN(C(=O)c3cn(-c4ccccc4)nc3-c3cccnc3)CC2)cc1 | 0 | 0 | 0 | 0 | 0
O=C(Nc1nc2ccc(Cl)cc2s1)c1ccc(N2CCCCC2)c([N+](=O)[O-])c1 | 0 | 0 | 79 | 0 | 0
N#CCCn1cc(/C=N/NC(N)=S)c(-c2ccccc2)n1 | 0 | 0 | 79.0 | - | 0
O=C(N/N=C\c1cc([N+](=O)[O-])ccc1N1CCCC1)c1ccccn1 | 0 | 0 | 72.8 | 0 | 0
CCOc1ccc(N(CC(=O)NCc2ccc(C)cc2)S(=O)(=O)c2c(C)[nH]c(=O)[nH]c2=O)cc1 | 0 | 0 | 0 | 37.8 | 0
CSCC[C@H](NC(=O)[C@@H]1Cc2c([nH]c3ccccc23)C2c3ccccc3C(=O)N21)C(=O)NCC1CCCO1 (some centres not stated) | 0 | 0 | 0 | 0 | 0
CCOc1cc(/C=N/NC(=O)Cc2ccc(C(F)(F)F)cc2[N+](=O)[O-])ccc1O | 0 | 0 | 0 | 0 | 0
Cc1ccc(/C=N/NC(=O)CSc2nnc(-c3ccc(Cl)cc3)n2-c2ccc(Cl)cc2)o1 | 0 | 0 | 0 | 0 | 0
COc1ccccc1C(=O)Nc1cc(Cl)ccc1O | 0 | 0 | 0 | 0 | 0
COc1cc2sc(-c3ccc(S(C)(=O)=O)cc3)c(-c3ccc4c(c3)OCO4)c2cc1OC | 0 | 0 | 82.7 | 0 | 0
COc1ccc(OC)c(NC(=O)c2cc(-c3cc(Cl)ccc3O)n[nH]2)c1 | 0 | 0 | 0 | 0 | -
CC(=O)N1CCc2c(sc(NC(=O)Cc3ccc(F)cc3)c2C#N)C1 | 0 | 0 | 0 | 0 | 0
C#CCOc1ccc(/C=N/O)cc1Cl | 84.2 | 0 | 0 | 0 | 0
O=C(N/N=C/c1ccco1)c1cc(-c2cccs2)[nH]n1 | 0 | 0 | 0 | 40.6 | 0
CCCCC(=O)NC(c1ccccc1Cl)c1ccc2cccnc2c1O (configuration not stated) | 0 | 0 | 0 | 58 | 0
COc1ccc2c(-c3ccc(SC)cc3)c(-c3ccc(S(C)(=O)=O)cc3)sc2c1 | 0 | 0 | 81.0 | 0 | 0
Cc1cc(SCc2cccc(Cl)c2)nc(=O)[nH]1 | 0 | 0 | 0 | 54.9 | 0
CCN(CC(=O)Nc1ccc(NC(C)=O)cc1)C(=O)c1cccnc1Sc1ccc(C)c(C)c1 | 0 | 0 | 0 | - | 0
CC(=O)Oc1ccc(C(=O)Nc2ccccc2C(=O)NCC(C)C)cc1 | 0 | 0 | 74 | 0 | 0
Cc1ccc(Cn2nc(C)c(NC(=O)CSc3nc4c(c(C(F)(F)F)n3)CCc3ccccc3-4)c2C)cc1 | 0 | 0 | 0 | 0 | 0
COc1cc2ccccc2cc1C(=O)NC1CCC(C)CC1 (configuration not stated) | 0 | 0 | 71 | 0 | 0
COCCNc1nc2c(c(=O)n(Cc3ccccc3F)c(=O)n2C)n1C | 0 | 0 | 0 | 0 | 0
CCOP(=O)(OCC)/C(C#N)=C(\O)c1ccc(OC)cc1 | 0 | 0 | 0 | 0 | 0
CC(C)CC1NC(=O)N(Cc2cc(=O)n3ccsc3n2)C1=O (configuration not stated) | 0 | 0 | 0 | 0 | 0

Screening data (PubChem BioAssay)
